Results collected from several papers.
Lines come from different studies, so protocols differ.
Read-out: metabolic stability

| SMILES | host | sample | tested at | pH | endpoint | value |
| --- | --- | --- | --- | --- | --- | --- |
| Cc1cc(S(=O)(=O)NC2CC(N3CCN(CC4CCN(c5cccc6c5n(C)c(=O)n6C5CCC(=O)NC5=O)CC4)CC3)C2)ccc1Nc1ncc(C(F)(F)F)c(N2CCC[C@](C)(O)C2)n1 (stereo partly shown) | rat | liver microsomes | 1 µM | – | scaled CLint | < 21 mL/min/kg |
| CONC(=O)N1CCC[C@H](C(=O)NCc2nc(-c3ccccc3)cs2)C1 | male Sprague-Dawley rat | liver microsomes | 0.5 µM | – | microsomal CLint | 18 µL/min/mg |
| N#Cc1ccc(C[C@H](Nc2nnc(-c3cccc(F)c3)s2)C(=O)N2CCc3ccccc32)cc1 | rat | liver microsomes | 10 µM | pH 7.4 | microsomal CLint | 14.7 µL/min/mg |
| Cc1ccc(C(C)(C)c2ccc(NC(=O)CN(C)c3ccccc3N3CCCC3=O)cc2)cc1 | rat | hepatocytes | – | – | hepatocyte CLint | 63 µL/min/10⁶ cells |
| N#Cc1ccc(C[C@@H](Nc2c(Nc3ccc(F)cc3)c(=O)c2=O)C(=O)N2CCc3ccccc32)cc1 | rat | liver microsomes | 10 µM | pH 7.4 | microsomal CLint | 46.2 µL/min/mg |
| CCONC(=O)N1CCC[C@H](C(=O)NCc2nc(-c3ccc(C#N)cc3)cs2)C1 | male Sprague-Dawley rat | liver microsomes | 0.5 µM | – | microsomal CLint | 33 µL/min/mg |
| Cc1ccc(Nc2cnnc3ccc(-c4ccc(N5CCN(C)CC5)cc4)cc23)cn1 | rat | hepatocytes | – | – | hepatocyte CLint | 15 µL/min/10⁶ cells |
| Cc1cc(S(=O)(=O)N[C@H]2CC[C@H](N3CCN(CC4CCN(c5cccc6c5n(C)c(=O)n6C5CCC(=O)NC5=O)CC4)CC3)CC2)ccc1Nc1ncc(C(F)(F)F)c(N2CCC[C@](C)(O)C2)n1 (stereo partly shown) | rat | liver microsomes | 1 µM | – | scaled CLint | < 21 mL/min/kg |
| CN(CC(=O)Nc1ccc(N(C)c2ccc(Cl)c(F)c2)cc1)c1ccccc1N1CCCC1=O | rat | hepatocytes | – | – | hepatocyte CLint | 79 µL/min/10⁶ cells |
| C[C@]1(O)CCCN(c2nc(Nc3ccc(S(=O)(=O)N[C@H]4CC[C@H](CN5CCN(c6ccc(C7CCC(=O)NC7=O)c(F)c6)CC5)CC4)cc3F)ncc2C(F)(F)F)C1 (stereo partly shown) | rat | liver microsomes | 1 µM | – | scaled CLint | < 21 mL/min/kg |
| CCN(c1ccc(C)cc1)c1ccc(NC(=O)CN(C)c2ccccc2N2CCCC2=O)cn1 | rat | hepatocytes | – | – | hepatocyte CLint | > 92 µL/min/10⁶ cells |
| CCOCC(=O)N1CC[C@@H](C)[C@H](C(=O)NCc2nc(-c3ccc(C)nc3)cs2)C1 (racemic) | male Sprague-Dawley rat | liver microsomes | 0.5 µM | – | microsomal CLint | 53 µL/min/mg |
| Cc1cc(S(=O)(=O)N[C@H]2CC[C@H](CN3CCN(c4cccc(NC5CCC(=O)NC5=O)c4)CC3)CC2)ccc1Nc1ncc(C(F)(F)F)c(N2CCC[C@](C)(O)C2)n1 (stereo partly shown) | rat | liver microsomes | 1 µM | – | scaled CLint | < 21 mL/min/kg |
| NCCOCC(=O)N1CCC[C@H](C(=O)NCc2nc(-c3ccc(C(F)(F)F)cc3)cs2)C1 | male Sprague-Dawley rat | hepatocytes | 0.5 µM | – | scaled CLint | < 4.2 mL/min/kg |
| Cc1ccc(Oc2ccc(NC(=O)CNc3ccccc3-n3cncn3)cc2)cc1 | rat | hepatocytes | – | – | hepatocyte CLint | 46 µL/min/10⁶ cells |
| COCC(=O)N1CCC[C@H](C(=O)NCc2nc(-c3ccc(-c4ccccn4)cc3)cs2)C1 | male Sprague-Dawley rat | liver microsomes | 0.5 µM | – | microsomal CLint | 104 µL/min/mg |
| Cc1cc(S(=O)(=O)NC2CC(N3CCN(CC4CCN(c5ccc(NC6CCC(=O)NC6=O)cc5C)CC4)CC3)C2)ccc1Nc1ncc(C(F)(F)F)c(N2CCC[C@](C)(O)C2)n1 (stereo partly shown) | rat | liver microsomes | 1 µM | – | scaled CLint | < 21 mL/min/kg |
| CCOCC(=O)N1CCC[C@H](C(=O)NCc2nc(-c3ccc(C#N)nc3)cs2)C1 | male Sprague-Dawley rat | liver microsomes | 0.5 µM | – | microsomal CLint | 11 µL/min/mg |
| CNS(=O)(=O)c1ccc(Nc2ncc(C(F)(F)F)c([C@H]3CC[C@](C)(O)CC3)n2)c(C)c1 | rat | liver microsomes | 1 µM | – | scaled CLint | 30 mL/min/kg |
